Key:
Abutilon theophrasti [1] = assay: Herbicidal activity against Abutilon theophrasti (velvetleaf) at 100 g/hm2 postemergent application after 2 weeks; assay type: functional
In short: (§1)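 Seedlings grown 14 days in the greenhouse; plants uniform in size and stage were chosen. Test compound in acetone sprayed post-emergence at a carrier volume equivalent to 187 L/ha. Plants returned to the greenhouse and watered; untreated plants served as control. Each species scored visually two weeks after application on a 0–100 scale (0 no activity, 100 total control).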

Digitaria sanguinalis [2] = assay: Herbicidal activity against Digitaria sanguinalis (hairy crabgrass) at 100 g/hm2 postemergent application after 2 weeks; assay type: functional; in short: as §1
Echinochloa crus-galli [3] = assay: Herbicidal activity against Echinochloa crus-galli (barnyard grass) at 100 g/hm2 postemergent application after 2 weeks; assay type: functional; in short: as §1
[4] = Crop selectivity index, ratio of LD10 for soybean to LD90 for velvetleaf
Triticum aestivum [5] = assay: Toxicity against Triticum aestivum (wheat) at 100 g/hm2 postemergent application after 2 weeks; assay type: organism-based; conditions: in vivo, other, 336 h; in short: as §1
Triticum aestivum [6] = assay: Toxicity against Triticum aestivum (wheat) at 25 g/hm2 postemergent application after 2 weeks; assay type: organism-based; conditions: in vivo, other, 336 h
Glycine max [7] = assay: Toxicity against Glycine max (soybean) at 100 g/hm2 postemergent application after 2 weeks; assay type: organism-based; conditions: in vivo, other, 336 h; in short: as §1
Glycine max [8] = assay: Toxicity against Glycine max (soybean) at 25 g/hm2 postemergent application after 2 weeks; assay type: organism-based; conditions: in vivo, other, 336 h
Glycine max [9] = assay: Toxicity against Glycine max (soybean) at postemergent application after 2 weeks; assay type: organism-based; conditions: in vivo, other, 336 h; in short: as §1
Abutilon theophrasti [10] = assay: Herbicidal activity against Abutilon theophrasti (velvetleaf) at postemergent application after 2 weeks; assay type: functional; in short: as §1
Xanthium strumarium [11] = assay: Herbicidal activity against Xanthium strumarium (cocklebur) at 25 g/hm2 postemergent application after 2 weeks; assay type: functional; in short: as §1
Xanthium strumarium [12] = assay: Herbicidal activity against Xanthium strumarium (cocklebur) at 100 g/hm2 postemergent application after 2 weeks; assay type: functional; in short: as §1
Xanthium strumarium [13] = assay: Herbicidal activity against Xanthium strumarium (cocklebur) at 40 g/hm2 postemergent application after 2 weeks; assay type: functional; in short: as §1
Commelina communis [14] = assay: Herbicidal activity against Commelina communis (Asiatic dayflower) at 100 g/hm2 post-emergent application after 2 weeks; assay type: functional; in short: as §1
Commelina communis [15] = assay: Herbicidal activity against Commelina communis (Asiatic dayflower) at 25 g/hm2 post-emergent application after 2 weeks; assay type: functional; in short: as §1
Commelina communis [16] = assay: Herbicidal activity against Commelina communis (Asiatic dayflower) at 40 g/hm2 post-emergent application after 2 weeks; assay type: functional; in short: as §1
Amaranthus retroflexus [17] = assay: Herbicidal activity against Amaranthus retroflexus at 40 g/hm2 postemergent application after 2 weeks; assay type: functional; in short: as §1
Portulaca oleracea [18] = assay: Herbicidal activity against Portulaca oleracea at 40 g/hm2 postemergent application after 2 weeks; assay type: functional; in short: as §1
Abutilon theophrasti [19] = assay: Herbicidal activity against Abutilon theophrasti (velvetleaf) at 25 g/hm2 postemergent application after 2 weeks; assay type: functional; in short: as §1
Abutilon theophrasti [20] = assay: Herbicidal activity against Abutilon theophrasti (velvetleaf) at 30 g/hm2 postemergent application after 2 weeks; assay type: functional; in short: as §1
Abutilon theophrasti [21] = assay: Herbicidal activity against Abutilon theophrasti (velvetleaf) at 120 g/hm2 postemergent application after 2 weeks; assay type: functional; in short: as §1
Abutilon theophrasti [22] = assay: Herbicidal activity against Abutilon theophrasti (velvetleaf) at 480 g/hm2 postemergent application after 2 weeks; assay type: functional; in short: as §1
Abutilon theophrasti [23] = assay: Herbicidal activity against Abutilon theophrasti (velvetleaf) at 40 g/hm2 postemergent application after 2 weeks; assay type: functional; in short: as §1
Digitaria sanguinalis [24] = assay: Herbicidal activity against Digitaria sanguinalis (hairy crabgrass) at 25 g/hm2 postemergent application after 2 weeks; assay type: functional; in short: as §1
Digitaria sanguinalis [25] = assay: Herbicidal activity against Digitaria sanguinalis (hairy crabgrass) at 120 g/hm2 postemergent application after 2 weeks; assay type: functional; in short: as §1
Digitaria sanguinalis [26] = assay: Herbicidal activity against Digitaria sanguinalis (hairy crabgrass) at 30 g/hm2 postemergent application after 2 weeks; assay type: functional; in short: as §1
Digitaria sanguinalis [27] = assay: Herbicidal activity against Digitaria sanguinalis (hairy crabgrass) at 480 g/hm2 postemergent application after 2 weeks; assay type: functional; in short: as §1
Digitaria sanguinalis [28] = assay: Herbicidal activity against Digitaria sanguinalis (hairy crabgrass) at 40 g/hm2 postemergent application after 2 weeks; assay type: functional; in short: as §1
Echinochloa crus-galli [29] = assay: Herbicidal activity against Echinochloa crus-galli (barnyard grass) at 25 g/hm2 postemergent application after 2 weeks; assay type: functional; in short: as §1
Echinochloa crus-galli [30] = assay: Herbicidal activity against Echinochloa crus-galli (barnyard grass) at 30 g/hm2 postemergent application after 2 weeks; assay type: functional; in short: as §1
Echinochloa crus-galli [31] = assay: Herbicidal activity against Echinochloa crus-galli (barnyard grass) at 120 g/hm2 postemergent application after 2 weeks; assay type: functional; in short: as §1
Echinochloa crus-galli [32] = assay: Herbicidal activity against Echinochloa crus-galli (barnyard grass) at 40 g/hm2 postemergent application after 2 weeks; assay type: functional; in short: as §1
Echinochloa crus-galli [33] = assay: Herbicidal activity against Echinochloa crus-galli (barnyard grass) at 480 g/hm2 postemergent application after 2 weeks; assay type: functional; in short: as §1
Setaria glauca (foxtail) [34] = assay: Herbicidal activity against Setaria glauca at 40 g/hm2 postemergent application after 2 weeks
Abutilon theophrasti [35] = assay: Herbicidal activity against Abutilon theophrasti (velvetleaf) at 2000 g/hm2 postemergent application after 2 weeks; assay type: functional; in short: as §1
Abutilon theophrasti [36] = assay: Herbicidal activity against Abutilon theophrasti (velvetleaf) at 1000 g/hm2 postemergent application after 2 weeks; assay type: functional; in short: as §1
Digitaria sanguinalis [37] = assay: Herbicidal activity against Digitaria sanguinalis (hairy crabgrass) at 2000 g/hm2 postemergent application after 2 weeks; assay type: functional; in short: as §1
Digitaria sanguinalis [38] = assay: Herbicidal activity against Digitaria sanguinalis (hairy crabgrass) at 1000 g/hm2 postemergent application after 2 weeks; assay type: functional; in short: as §1
Echinochloa crus-galli [39] = assay: Herbicidal activity against Echinochloa crus-galli (barnyard grass) at 2000 g/hm2 postemergent application after 2 weeks; assay type: functional; in short: as §1
Echinochloa crus-galli [40] = assay: Herbicidal activity against Echinochloa crus-galli (barnyard grass) at 1000 g/hm2 postemergent application after 2 weeks; assay type: functional; in short: as §1
Triticum aestivum [41] = assay: Toxicity against Triticum aestivum (wheat) at 400 g/hm2 postemergent application after 2 weeks; assay type: organism-based; conditions: in vivo, other, 336 h
In short: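 Greenhouse post-emergence test: plants grown 14 days, then chosen for uniform size and stage. Compound dissolved in acetone and sprayed at a carrier volume equivalent to 187 L per hectare, over […]. Untreated plants served as control. Plants were rated two weeks after application on a 0–100 scale (0 no activity, 100 total control).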

Glycine max [42] = assay: Toxicity against Glycine max (soybean) at 400 g/hm2 postemergent application after 2 weeks; assay type: organism-based; conditions: in vivo, other, 336 h; in short: as §1
Xanthium strumarium [43] = assay: Herbicidal activity against Xanthium strumarium (cocklebur) at 400 g/hm2 postemergent application after 2 weeks; assay type: functional; in short: as §1
Commelina communis [44] = assay: Herbicidal activity against Commelina communis (Asiatic dayflower) at 400 g/hm2 post-emergent application after 2 weeks; assay type: functional; in short: as §1
Amaranthus retroflexus [45] = assay: Herbicidal activity against Amaranthus retroflexus at 400 g/hm2 postemergent application after 2 weeks; assay type: functional; in short: as §1
Portulaca oleracea [46] = assay: Herbicidal activity against Portulaca oleracea at 400 g/hm2 postemergent application after 2 weeks; assay type: functional; in short: as §1
Abutilon theophrasti [47] = assay: Herbicidal activity against Abutilon theophrasti (velvetleaf) at 400 g/hm2 postemergent application after 2 weeks; assay type: functional; in short: as §1
Abutilon theophrasti [48] = assay: Herbicidal activity against Abutilon theophrasti (velvetleaf) at 200 g/hm2 postemergent application after 2 weeks; assay type: functional; in short: as §1
Digitaria sanguinalis [49] = assay: Herbicidal activity against Digitaria sanguinalis (hairy crabgrass) at 400 g/hm2 postemergent application after 2 weeks; assay type: functional; in short: as §1
Digitaria sanguinalis [50] = assay: Herbicidal activity against Digitaria sanguinalis (hairy crabgrass) at 200 g/hm2 postemergent application after 2 weeks; assay type: functional; in short: as §1
Echinochloa crus-galli [51] = assay: Herbicidal activity against Echinochloa crus-galli (barnyard grass) at 400 g/hm2 postemergent application after 2 weeks; assay type: functional; in short: as §1
Echinochloa crus-galli [52] = assay: Herbicidal activity against Echinochloa crus-galli (barnyard grass) at 200 g/hm2 postemergent application after 2 weeks; assay type: functional; in short: as §1
Setaria glauca (foxtail) [53] = assay: Herbicidal activity against Setaria glauca at 400 g/hm2 postemergent application after 2 weeks

Structure (SMILES)	Activity (Abutilon theophrasti [1])	Activity (Digitaria sanguinalis [2])	Activity (Echinochloa crus-galli [3])	Selectivity Index [4]	Activity (Triticum aestivum [5])	Activity (Glycine max [7])	LD10 (Glycine max [9])	LD90 (Abutilon theophrasti [10])	Activity (Xanthium strumarium [12])	Activity (Commelina communis [14])	Activity (Abutilon theophrasti [20])	Activity (Abutilon theophrasti [21])	Activity (Abutilon theophrasti [22])	Activity (Abutilon theophrasti [23])	Activity (Digitaria sanguinalis [25])	Activity (Digitaria sanguinalis [26])	Activity (Digitaria sanguinalis [27])	Activity (Digitaria sanguinalis [28])	Activity (Echinochloa crus-galli [30])	Activity (Echinochloa crus-galli [31])	further results
CCOC(=O)/C=C/COC(=O)c1cc(Oc2ccc(C(F)(F)F)cc2Cl)ccc1[N+](=O)[O-]	100%	60%	55%	3.2	25%	10%	63 g/hm2	19.4 g/hm2	98%	95%	95%	99%	100%	95%	80%	60%	90%	70%	40%	50%	Activity (Triticum aestivum [6]): 10%; Activity (Glycine max [8]): 5%; Activity (Xanthium strumarium [11]): 40%; Activity (Xanthium strumarium [13]): 70%; Activity (Commelina communis [15]): 35%; Activity (Commelina communis [16]): <70%; Activity (Amaranthus retroflexus [17]): 95%; Activity (Portulaca oleracea [18]): 95%; Activity (Abutilon theophrasti [19]): 65%; Activity (Digitaria sanguinalis [24]): 5%; Activity (Echinochloa crus-galli [29]): 0%; Activity (Echinochloa crus-galli [32]): <70%; Activity (Echinochloa crus-galli [33]): 70%; Activity (Setaria glauca (foxtail) [34]): <70%
C=CCOC(=O)/C=C/COC(=O)c1cc(Oc2ccc(C(F)(F)F)cc2Cl)ccc1[N+](=O)[O-]	–	–	–	–	–	–	–	–	–	–	–	–	–	–	–	–	–	–	–	–	Activity (Abutilon theophrasti [35]): 100%; Activity (Abutilon theophrasti [36]): 80%; Activity (Digitaria sanguinalis [37]): 55%; Activity (Digitaria sanguinalis [38]): 25%; Activity (Echinochloa crus-galli [39]): 60%; Activity (Echinochloa crus-galli [40]): 30%
O=C(O)c1cc(Oc2ccc(C(F)(F)F)cc2Cl)ccc1[N+](=O)[O-] [ACIFLUORFEN]	85%	10%	25%	3.4	0%	5%	461.8 g/hm2	137.4 g/hm2	80%	60%	–	–	–	50%	–	–	–	0%	–	–	Activity (Triticum aestivum [41]): 15%; Activity (Glycine max [42]): 10%; Activity (Xanthium strumarium [43]): <70%; Activity (Commelina communis [44]): <70%; Activity (Amaranthus retroflexus [45]): 95%; Activity (Portulaca oleracea [46]): 95%; Activity (Abutilon theophrasti [47]): 70%; Activity (Abutilon theophrasti [48]): 95%; Activity (Abutilon theophrasti [36]): 100%; Activity (Digitaria sanguinalis [49]): 70%; Activity (Digitaria sanguinalis [50]): 0%; Activity (Digitaria sanguinalis [38]): 10%; Activity (Echinochloa crus-galli [51]): <70%; Activity (Echinochloa crus-galli [32]): 20%; Activity (Echinochloa crus-galli [52]): 50%; Activity (Echinochloa crus-galli [40]): 90%; Activity (Setaria glauca (foxtail) [53]): <70%
CCCCOC(=O)/C=C/COC(=O)c1cc(Oc2ccc(C(F)(F)F)cc2Cl)ccc1[N+](=O)[O-]	–	–	–	–	–	–	–	–	–	–	90%	90%	95%	–	80%	70%	85%	–	10%	20%	Activity (Echinochloa crus-galli [33]): 40%
